pIC50: −log10 of the molar value. Calls of active or inactive are those of the source. No cut-off for these calls is given here.
Columns and labels:
[1] = target: T1, Histone-arginine methyltransferase CARM1 (Homo sapiens, UniProt Q86X55); test: Inhibition of CARM1 (unknown origin)
T1 sequence (Q86X55 whole entry): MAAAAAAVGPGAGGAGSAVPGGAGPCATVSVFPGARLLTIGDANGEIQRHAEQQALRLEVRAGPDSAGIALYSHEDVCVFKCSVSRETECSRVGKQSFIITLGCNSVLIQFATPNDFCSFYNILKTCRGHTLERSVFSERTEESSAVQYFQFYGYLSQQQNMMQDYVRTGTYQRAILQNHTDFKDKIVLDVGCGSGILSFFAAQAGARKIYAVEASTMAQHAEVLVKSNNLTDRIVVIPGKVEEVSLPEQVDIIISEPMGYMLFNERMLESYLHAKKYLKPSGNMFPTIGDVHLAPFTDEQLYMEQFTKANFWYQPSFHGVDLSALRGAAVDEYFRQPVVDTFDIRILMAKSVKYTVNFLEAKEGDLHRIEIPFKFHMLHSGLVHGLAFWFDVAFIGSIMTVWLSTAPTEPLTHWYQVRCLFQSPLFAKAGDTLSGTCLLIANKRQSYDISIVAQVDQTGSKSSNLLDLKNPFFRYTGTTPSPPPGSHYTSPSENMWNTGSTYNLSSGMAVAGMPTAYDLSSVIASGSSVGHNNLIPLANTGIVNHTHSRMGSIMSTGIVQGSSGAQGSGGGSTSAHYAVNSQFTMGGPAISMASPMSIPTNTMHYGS
Method in brief: (§1)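 Radiometric methyltransfer assay. Enzyme transfers a tritiated methyl from ³H-SAM onto a biotin-labelled peptide substrate, with unlabelled SAM added when needed. The methylated peptide is captured in FlashPlate wells and counted by scintillation. IC50 comes from titrating compound under balanced conditions, with both peptide substrate and SAM at their Km concentrations.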

[2] = target: Protein arginine N-methyltransferase 5 (Homo sapiens, UniProt O14744); test: Inhibition of PRMT5 (unknown origin); method in brief: as §1
Sequence of Protein arginine N-methyltransferase 5 (O14744 whole entry): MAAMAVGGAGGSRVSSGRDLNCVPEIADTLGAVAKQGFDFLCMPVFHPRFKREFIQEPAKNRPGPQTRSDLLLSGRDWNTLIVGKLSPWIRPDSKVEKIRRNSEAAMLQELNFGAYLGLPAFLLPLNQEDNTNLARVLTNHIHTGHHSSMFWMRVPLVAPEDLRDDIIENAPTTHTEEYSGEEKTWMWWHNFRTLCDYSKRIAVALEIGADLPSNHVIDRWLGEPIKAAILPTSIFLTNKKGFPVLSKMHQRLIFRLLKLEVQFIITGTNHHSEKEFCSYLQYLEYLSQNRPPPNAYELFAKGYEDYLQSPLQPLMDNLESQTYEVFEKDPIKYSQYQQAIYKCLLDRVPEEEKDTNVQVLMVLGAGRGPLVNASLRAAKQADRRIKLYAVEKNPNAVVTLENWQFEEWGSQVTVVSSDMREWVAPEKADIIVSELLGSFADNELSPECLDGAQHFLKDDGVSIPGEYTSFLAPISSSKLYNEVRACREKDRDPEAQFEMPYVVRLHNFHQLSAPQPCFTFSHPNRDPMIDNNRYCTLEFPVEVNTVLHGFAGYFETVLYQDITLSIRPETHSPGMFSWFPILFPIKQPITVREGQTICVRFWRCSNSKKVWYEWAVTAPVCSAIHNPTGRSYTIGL

[3] = target: T2, Histone-arginine methyltransferase CARM1 (Homo sapiens) (UniProt Q86X55); test: Noncompetitive inhibition of CARM1 (unknown origin) at varying levels of peptide substrate and cofactor 3H-SAM by scintillation proximity assay
T2 sequence (whole entry): T1 sequence (Q86X55 whole entry)

SMILES | pIC50 [1] | pIC50 [2] | inhibition [3]
CNCCN1CCC(NCc2cccc(C(F)(F)F)c2)CC1 | 6.52 |  | 
CNCCN1CCC(NCc2cccc(Cl)c2)CC1 | 6.80 |  | 
CNCCN1CCC(NCc2ccccc2)CC1 | 6.33 | < 4.30 | 
CNCCN1CCC(NCc2cccc(OC(F)(F)F)c2)CC1 | 6.47 |  | 
CNCCN1CCC(NCc2cccc(F)c2)CC1 | 6.65 |  | 
CNCCN1CCC(NCc2cccc(Br)c2)CC1 | 7.03 | < 4.30 | Active
CNCCN1CCC(NCc2cccc(-c3ccccc3)c2)CC1 | 6.48 |  | 

Continued by rising pIC50 [1], values first:

pIC50 [1] | SMILES | pIC50 [2] | inhibition [3]
6.84 | CNCCN1CC(OCc2cccc(OC(F)(F)F)c2)C1 |  | 
6.89 | CNCCN1CC(NCc2cccc(F)c2)C1 |  | 
7.03 | CNCCN1CC(NCc2cccc(C(F)(F)F)c2)C1 |  | 
7.05 | CNCCN1CC(NCc2cccc(OC(F)(F)F)c2)C1 |  | 
7.17 | CNCCN1CC(NCc2cccc(Br)c2)C1 |  | 
7.30 | CNCCN1CC(NCc2cccc(Cl)c2)C1 |  | 

Reference: ChEMBL document CHEMBL3994567, “Design and synthesis of selective, small molecule inhibitors of coactivator-associated arginine methyltransferase 1 (CARM1)” (Medchemcomm, 2016)
